The record followed here is ChEMBL document CHEMBL5154764, “Development of small molecules that work cooperatively with ciprofloxacin to clear salmonella biofilms in a chronic gallbladder carriage model” (Eur J Med Chem, 2022).

SMILES strings stand for the structures. Active and inactive are the calls of the source. No cut-off for these calls is given here.

In experiment [1] the test system is Salmonella typhimurium. Kind of experiment: Antibacterial activity against Salmonella typhimurium ATCC 14028 infected in 129X1/SvJ NRAMP +/+ mouse gallstone model assessed as log reduction in bacterial burden in gallblader at 4 mg/kg/day, ip administered from 5 to 15 consecutive days and measured on day 15. The settings on record: time 10 day. Type of experiment: functional, Salmonella enterica subsp. enterica serovar Typhimurium. The method, boiled down: (§1)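 129X1/SvJ NRAMP+/+ mice given a lithogenic diet (chow plus 1% cholesterol, 0.5% cholic acid) for 8 weeks. Infected i.p. with ~10^3 CFU in 200 μL PBS. Treated daily i.p. on days 5–15 post-infection; vehicle 5% DMSO in PBS. Day 15: gallbladder, liver and spleen homogenized in 1 mL PBS, serially diluted and plated on LB agar (37 °C, 16 h) for CFU counts. One-way ANOVA with Tukey correction.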

The subject of experiment [2] is Salmonella typhimurium. Kind of experiment: Antibacterial activity against Salmonella typhimurium ATCC 14028 infected in 129X1/SvJ NRAMP +/+ mouse gallstone model assessed as reduction in bacterial burden in liver at 2 mg/kg/day, ip administered from 5 to 15 consecutive days and measured on day 15. Type of experiment: functional, organism-based. Particulars: Salmonella enterica subsp. enterica serovar Typhimurium, time 10.0 day. The method, boiled down:
as §1

Experiment [3] concerns Salmonella typhimurium. The experiment can be described thus: Antibacterial activity against Salmonella typhimurium ATCC 14028 infected in 129X1/SvJ NRAMP +/+ mouse gallstone model assessed as reduction in bacterial burden in spleen at 2 mg/kg/day, ip administered from 5 to 15 consecutive days and measured on day 15. The settings on record: Salmonella enterica subsp. enterica serovar Typhimurium, time 10.0 day. Type of experiment: functional, organism-based. The method, boiled down:
as §1

Experiment [4] relates to Salmonella typhimurium. The experiment can be described thus: Antibiofilm activity against Salmonella typhimurium ATCC 14028 assessed as inhibition of biofilm formation incubated for 24 hrs by crystal violet staining based spectrophotometry. Type of experiment: functional, organism-based, Salmonella enterica subsp. enterica serovar Typhimurium. The settings on record: Salmonella enterica, ATCC 14028, 24 h. The method, boiled down: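 LB overnight cultures (37 °C) set to OD600 0.8, diluted 1:100 into TSB diluted 1:20 in water. Compound at 0.2–100 μM or DMSO added at inoculation. Grown 24 h at 30 °C with nutation, washed, heat-fixed (60 °C, 1 h), stained with crystal violet, dye solubilized in acetic acid, read at 570 nm. IC50 from variable-slope fit of % biofilm vs log concentration. Mean ± SD of three biological replicates.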

In experiment [5] the test system is Salmonella typhimurium. Kind of experiment: Antibiofilm activity against Salmonella typhimurium ATCC 14028 assessed as biofilm dispersal effect incubated for 24 hrs by crystal violet staining based spectrophotometry. Type of experiment: functional, organism-based, Salmonella enterica subsp. enterica serovar Typhimurium. Particulars: Salmonella enterica, ATCC 14028, 24 h. The method, boiled down:
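Biofilms grown 24 h at 30 °C with nutation in TSB diluted 1:20, from 1:100-diluted LB overnight cultures set to OD600 0.8. Crystal violet staining, acetic acid solubilization, 570 nm read-out. EC50 from variable-slope fit of % biofilm remaining vs log concentration. Mean ± SD of three biological replicates.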

Experiment [6] deals with Salmonella typhimurium. The experiment can be described thus: Antibacterial activity against Salmonella typhimurium ATCC 14028 infected in 129X1/SvJ NRAMP +/+ mouse gallstone model assessed as log reduction in bacterial burden in gallblader at 5 mg/kg/day, ip administered for 5 to 15 consecutive days of post infection and measured on day 15 in presence of 1 mg/kg/day ciprofloxacin. Type of experiment: functional, Salmonella enterica subsp. enterica serovar Typhimurium. Particulars: time 10 day. The method, boiled down: as §1

The test system of experiment [7] is Salmonella typhimurium. Kind of experiment: Antibacterial activity against Salmonella typhimurium ATCC 14028 infected in 129X1/SvJ NRAMP +/+ mouse gallstone model assessed as log reduction in bacterial burden in gallblader at 10 mg/kg/day, ip administered from 5 to 15 consecutive days and measured on day 15 in presence of 1 mg/kg/day ciprofloxacin. Type of experiment: functional, Salmonella enterica subsp. enterica serovar Typhimurium. The settings on record: time 10 day.

Turning to `O=C(O)c1cn(C2CC2)c2cc(N3CCNCC3)c(F)cc2c1=O` [CIPROFLOXACIN], the “log(activity)” value in the experiment with Salmonella typhimurium [1] turned out to be 3. In addition, the outcome in the experiment on Salmonella typhimurium [2] and in the experiment with Salmonella typhimurium [3] was Active.

By IC50 is commonly meant the concentration at which inhibition is half-maximal. As usually defined, the EC50 is the concentration at which the effect is half-maximal. Consider `CN(Cc1ccsc1)CC1CCN(CCc2ccccc2F)CC1`, for which the IC50 with Salmonella typhimurium [4] worked out at 5.7 µM. Also, in the experiment on Salmonella typhimurium [5], the concentration for a half-maximal effect (EC50) stood at 829 µM. Besides, the “log(activity)” value is given as 2 in the experiment on Salmonella typhimurium [6] and 3 in the experiment with Salmonella typhimurium [7].
